Structures are written as SMILES. ≈ marks a conversion by molar mass, not a printed value. Calls of active or inactive are those of the source. The calls are words filed in the database; no cut-off is given here.

The subject of one test is Mus musculus. In words: Antimalarial activity in NMRI mice (Mus musculus) infected with Plasmodium berghei K173 at 25 mg/kg. The class given is functional.
Conditions: not given
Summed up: (§1)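 Mice inoculated day 0 with 1×10⁶ P. berghei K173-infected red cells in 0.2 mL 0.9% saline; five mice per group. At day 4 (parasitemia 2-9%), ip dosing in 0.9% saline with 10% Tween 80, pH 4.5, on days 4 and 5; control group untreated or vehicle-injected. Day-5 tail-vein blood smear, Giemsa-stained, infected cells counted microscopically; % inhibition versus control.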
What is called inhibition in vivo is the drop in the measured response relative to a control, in per cent. A high value points to a response far below the control. As to `C=CC(/C=C/c1ccc(Cl)cc1Cl)c1ccc(OC)cc1OC` (configuration not stated), the inhibition in vivo at 25 mg/kg came to 57%.
For `C=CCOc1ccc(CCC(CCCC)c2ccc(OC)cc2OC)cc1` (configuration not stated), the inhibition in vivo at 25 mg/kg came out at 25%.

The subject of the next test is Mus musculus. In words: Antimalarial activity in NMRI mice (Mus musculus) infected with Plasmodium berghei K173 at 100 mg/kg. In kind it is functional.
Conditions: not given
In outline:
as §1
Take `C=CCOc1ccc(CCC(CCCC)c2ccc(OC)cc2OC)cc1` (configuration not stated): testing at 100 mg/kg gave an inhibition in vivo of 59%.

A further test has as its system Plasmodium falciparum. Put plainly: Antiplasmodial activity against Plasmodium falciparum 3D7. The class given is functional, organism-based.
Conditions: not given
In outline:
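Desjardins [³H]phenylalanine incorporation method (Ziegler modification). Parasitized erythrocytes (blood type 0, 5% hematocrit, 2-3% parasitemia) mixed with compounds in RPMI 1640/HEPES with 0.45% Albumax II, L-glutamine, hypoxanthine, gentamicin; final DMSO ≤0.5%. 24 h at 37 °C under 93% N₂/5% CO₂/2% O₂, then label added for further 24 h; filter-harvested, scintillation counted. Three experiments, each in triplicate; IC50.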
As usually defined, the IC50 is the midpoint of a concentration-inhibition curve. Compound `CCC(/C=C/c1ccccc1CN(C)C)c1ccc(Cl)cc1Cl` (configuration not stated) registered an IC50 of 4.1 µg/mL (≈ 11.8 µM).
Still for that read-out and setting: then `CCC(/C=C/c1ccc(OC)cc1OC)c1ccc(Cl)cc1Cl` (configuration not stated), with 6 µg/mL (≈ 17.1 µM); and `C=C[C@@H](/C=C/c1ccc(O)cc1)c1ccc(O)cc1`, with 20 µg/mL (≈ 79.3 µM).
Compound `C=CCOc1ccc(/C=C/C(C=C)c2ccc(OC)cc2OC)cc1` (configuration not stated) displayed an IC50 of 7 µg/mL (≈ 20.8 µM).
`C=CCOc1ccc(CCC(C=C)c2ccc(OC)cc2OC)cc1` (configuration not stated): it took 5.2 µg/mL (≈ 15.4 µM) to reach half-maximal inhibition (IC50).
The same measure, in the same setting: then `CCC(/C=C/c1ccc(F)cc1)c1ccc(F)cc1` (configuration not stated), with 13 µg/mL (≈ 50.3 µM).
On to `CCC(/C=C/c1ccc(OC)c(OC)c1OC)c1cccc(F)c1` (configuration not stated), for which the 50% inhibitory concentration (IC50) was 3.9 µg/mL (≈ 11.8 µM).
As to `CCC(/C=C/c1ccc(Cl)cc1Cl)c1ccc(OC)cc1OC` (configuration not stated), the half-maximal inhibitory concentration (IC50) was 4.2 µg/mL (≈ 12 µM).
As to `C=CCOc1ccc(/C=C/C(CC)c2ccc(OC)cc2OC)cc1` (configuration not stated), half-maximal inhibition (IC50) required 4 µg/mL (≈ 11.8 µM).
Regarding `C=CC(/C=C/c1ccc(Cl)cc1Cl)c1ccc(OC)cc1OC` (configuration not stated), the concentration for half-maximal inhibition (IC50) worked out at 1.5 µg/mL (≈ 4.29 µM).
Still for that read-out and setting: next, `C=CCOc1ccc(CCCc2ccc(OC)cc2OC)cc1`: 9.5 µg/mL (≈ 30.4 µM); `C=CC(/C=C/c1ccccc1CN(C)C)c1ccc(Cl)cc1Cl` (configuration not stated): 3 µg/mL (≈ 8.66 µM).
Regarding `C=CC(/C=C/c1ccc(F)cc1)c1ccc(F)cc1` (configuration not stated), inhibition was half-maximal at 10 µg/mL (≈ 39 µM) (IC50).
For `C=CC(/C=C/c1ccc(OC)cc1OC)c1ccc(Cl)cc1Cl` (configuration not stated), the half-inhibitory concentration (IC50) is 7 µg/mL (≈ 20 µM).
For `C=CC(/C=C/c1ccc(F)cc1F)c1ccc(OC)cc1OC` (configuration not stated), 7 µg/mL (≈ 22.1 µM) corresponded to half-maximal inhibition (IC50).
The same measure, in the same setting: then `C=CCOc1ccc(CCC(CC)c2ccc(OC)cc2OC)cc1` (configuration not stated), with 3 µg/mL (≈ 8.81 µM); and `C=CC(/C=C/c1ccc(O)cc1)c1ccc(O)cc1` (racemic), with 13 µg/mL (≈ 51.5 µM); and `COc1ccc(C2CC(c3ccccc3Br)OC2C)c(OC)c1` (configuration not stated), with 3 µg/mL (≈ 7.95 µM).
Compound `CCC(/C=C/c1ccccc1Br)c1ccc(OC)cc1OC` (configuration not stated) yielded a half-inhibitory concentration (IC50) of 5.4 µg/mL (≈ 14.9 µM).
`C=CC(/C=C/c1ccccc1C(F)(F)F)c1ccc(Cl)cc1Cl` (configuration not stated) gave an IC50 of 8.2 µg/mL (≈ 23 µM).
The compound `C=CC(/C=C/c1ccc(OC)c(OC)c1OC)c1cccc(F)c1` (configuration not stated) came in with a 50% inhibitory concentration (IC50) of 6 µg/mL (≈ 18.3 µM).
As to `COc1ccc(C2CC(c3ccc(Cl)cc3Cl)OC2C)c(OC)c1` (configuration not stated), half-maximal inhibition (IC50) required 6.9 µg/mL (≈ 18.8 µM).
As to `C=CC(/C=C/c1ccccc1F)c1cc(OC)cc(OC)c1` (configuration not stated), the half-maximal inhibitory concentration (IC50) amounted to 6 µg/mL (≈ 20.1 µM).
For the compound `C=CCOc1ccc(C(O)CC(C=C)c2ccc(OC)cc2OC)cc1` (configuration not stated), inhibition was half-maximal at 16 µg/mL (≈ 45.1 µM) (IC50).
As for `CCC(/C=C/c1ccc(F)cc1F)c1ccc(OC)cc1OC` (configuration not stated), the midpoint of inhibition, the IC50, lay at 3.9 µg/mL (≈ 12.3 µM).
Consider `CCC(/C=C/c1ccccc1C(F)(F)F)c1ccc(Cl)cc1Cl` (configuration not stated), for which half-maximal inhibition (IC50) required 6 µg/mL (≈ 16.7 µM).
Still for that read-out and setting: then `C=CC(/C=C/c1ccccc1Br)c1ccc(OC)cc1OC` (configuration not stated), with 8.8 µg/mL (≈ 24.5 µM); and `C=C[C@H](/C=C/c1ccc(O)cc1)c1ccc(O)cc1`, with 14 µg/mL (≈ 55.5 µM).
In turn, `C=CCOc1ccc(CCC(CCCC)c2ccc(OC)cc2OC)cc1` (configuration not stated) gave an IC50 of 2.2 µg/mL (≈ 5.97 µM).
Take `CCC(/C=C/c1ccccc1F)c1cc(OC)cc(OC)c1` (configuration not stated): the IC50 came to 6 µg/mL (≈ 20 µM).
In turn, `C=CCOc1ccc(/C=C/C(CCCC)c2ccc(OC)cc2OC)cc1` (configuration not stated) registered an IC50 of 2.7 µg/mL (≈ 7.37 µM).

The species named for a further test is Oryctolagus cuniculus. In words: Inhibitory activity against SERCA in rabbit muscle at 3.5 ug/mL. The class given is tissue-based. The note with it: Muscle tissue.
As for `C=CC(/C=C/c1ccc(Cl)cc1Cl)c1ccc(OC)cc1OC` (configuration not stated), the inhibition entry is “inactive”.
Consider `C=CCOc1ccc(CCC(CCCC)c2ccc(OC)cc2OC)cc1` (configuration not stated), for which the inhibition entry was “inactive”.

The test system of a further test is Mus musculus. Put plainly: Antimalarial activity in NMRI mice (Mus musculus) infected with Plasmodium berghei K173 at 50 mg/kg.
Conditions: not given
The class given is functional. In outline: as §1
Take `C=CCOc1ccc(CCC(CCCC)c2ccc(OC)cc2OC)cc1` (configuration not stated): the inhibition in vivo at 50 mg/kg amounted to 49%.

The record behind these values is ChEMBL document CHEMBL1148581, “Antimalarial and antiplasmodial activities of norneolignans. Syntheses and SAR” (J Med Chem, 2006).
